Bioassay records (PubChem)
In the library only some 2.9% were active in any assay of this set; here they are far more common.
GSIS activator – primary screen for activators of insulin secretion dependent on glucose, INS-1E cells, GLuc reporter luminescence; INS-1E GLuc reporter insulin secretion, 2-3 h; activation, % at 16.6 µM; 370,000 compounds, 0.61% hits; AID 743287;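 active means lowest replicate activation of at least 40%, so every replicate reaches that level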;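 further: 0% = median of neutral control wells and 100% = median of IBMX positive control wells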
Cneo AK release – causes C. neoformans cell lysis. adenylate kinase release luminescence, 4 h; normalised: neutral wells 0, clomiphene wells 100. lysis activity, % at 15 µM. 360,000 compounds, 0.2% hits. AID 651654;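 active means mean lysis activity across replicates of at least 80%, whatever share of replicates individually reach that level; inactive means mean lysis activity below 80%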
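Schedule: static 4 h at 37 °C with compound, 1 h detection; system: C. neoformans cells; benchmarks: Clomiphene as positive control; buffer or medium: fresh YPD medium; measure: luminescence rise reflecting yeast cell lysis; measured by: luminescent adenylate kinase detection reagent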
dFosB activator – mouse delta FosB homodimer activation | P13346 | activation, % at 25 µM | purified delta FosB, TAMRA-CDK5 oligo fluorescence polarization; percent of positive-control signal above neutral wells | 340,000 compounds, 0.99% hits;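 active means mean activation above about 17%, with every replicate also reaching it, limit read from the data, passing the limit was not always enough; inconclusive means only one of the two conditions met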
HIV Env fusion – HIV envelope-mediated fusion inhibition; HeLa-JRFL Env/CEM21 cell fusion, luciferase; inhibition, % at 12.3 µM; 360,000 compounds, 1.1% hits; AID 651610;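 active means mean replicate inhibition score of at least 50 and every replicate individually at or above 50; inconclusive means only one of the two criteria met; inactive means mean below 50 and not all replicates reaching 50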;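 further: 0% = plate neutral controls and 100% = maraviroc near 300 nM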
PAX8 inh HTS – inhibitors of PAX8 transcriptional activity in RMG-I cells; inhibition, % at 12.6 µM; 360,000 compounds, 1.2% hits; RMG-I TPO-luciferase reporter, SteadyGlo, 24 h;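 active means mean replicate inhibition at least 60% with every replicate also reaching 60%; inconclusive means only one of the two criteria is met; inactive means mean below 60% and not all replicates reaching 60%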;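 further: luciferase light reporting Pax8 driven TPO promoter activity; plate controls were median of neutral control wells for no effect and mitoxantrone controls for full effect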
CDK5 inh – CDK5/p35 (human) kinase inhibition; Q00535+Q15078; Recombinant CDK5/p35, ADP-Glo luminescence, 60 min; inhibition, % at 10 µM; 330,000 compounds, 0.01% hits;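 active means highest replicate inhibition of at least 50% and at least 75% of replicates reaching 50%; inconclusive means only one of the two criteria met; inactive means both criteria failed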;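 further: plate controls were DMSO neutral control for no effect and GW8510 at 10 µM for full effect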
Target sequence (Q00535 whole entry, looked up): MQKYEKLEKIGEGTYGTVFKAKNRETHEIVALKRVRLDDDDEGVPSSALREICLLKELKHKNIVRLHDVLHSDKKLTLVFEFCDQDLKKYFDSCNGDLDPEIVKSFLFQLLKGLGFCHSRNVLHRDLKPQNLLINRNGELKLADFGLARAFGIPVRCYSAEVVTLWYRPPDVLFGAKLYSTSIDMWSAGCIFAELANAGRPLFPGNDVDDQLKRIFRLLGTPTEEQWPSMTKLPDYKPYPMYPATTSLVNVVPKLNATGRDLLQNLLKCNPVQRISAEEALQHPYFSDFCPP
Target sequence (Q15078 whole entry, looked up): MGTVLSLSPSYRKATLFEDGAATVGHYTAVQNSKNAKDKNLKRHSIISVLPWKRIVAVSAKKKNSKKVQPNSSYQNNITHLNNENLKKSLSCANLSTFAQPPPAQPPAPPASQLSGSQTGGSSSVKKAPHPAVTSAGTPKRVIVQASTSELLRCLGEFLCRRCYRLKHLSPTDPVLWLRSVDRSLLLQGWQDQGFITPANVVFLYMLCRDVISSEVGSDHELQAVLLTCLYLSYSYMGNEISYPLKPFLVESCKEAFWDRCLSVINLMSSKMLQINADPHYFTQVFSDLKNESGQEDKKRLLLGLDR
* hit, by the source's call; ? = inconclusive; · = no result given; [ ] = dose if it differs, or a comment.

SMILES	GSIS activator	Cneo AK release	dFosB activator	HIV Env fusion	PAX8 inh HTS	CDK5 inh
COC(=O)C[C@@H]1CC[C@H](NS(=O)(=O)c2ccccc2F)[C@H](CO)O1	20.1	-8.2	·	13.8[16.7 µM]	3.6	·
COc1cc(/C=C2\C(=O)ON=C2c2ccccc2)cc(Cl)c1O	-7.1	·	18.0*	8.5	-12.3	-0.6
CN1CCN(C(=O)C[C@@H]2CC[C@H](NS(=O)(=O)c3cccc(F)c3)[C@H](CO)O2)CC1	8.5	7.1	·	-15.6[16.7 µM]	-12.6	·
COCCN(C(=O)COC(=O)/C=C/c1nc2ccccc2s1)c1c(N)n(Cc2ccccc2)c(=O)[nH]c1=O	23.2	3.5	9.3	-6.6	76.5*	-2.0
CC1CCN(S(=O)(=O)c2cc(C(=O)N3CCN(c4ccccc4)CC3)ccc2Br)CC1	·	1.7	·	72.1*	56.4	·
Cc1ccc(NC(=S)/C(C#N)=C2/Nc3ccccc3S2)cc1	-2.2	0.4	·	11.7	83.9*	·
CO[C@H]1CN(C)C(=O)c2cc(NS(=O)(=O)c3ccc(C)cc3)ccc2OC[C@H](C)N(C)C[C@H]1C	14.1	115.7*	·	·	·	·
O=C(C[C@@H]1CC[C@@H](NC(=O)CCN2CCCCC2)[C@@H](CO)O1)Nc1ccc(-c2ccccc2)cc1	-4.2	-3.9	·	2.4[16.7 µM]	-9.1	·
C[C@@H]1CN([C@@H](C)CO)C(=O)c2c(c3ccccc3n2C)-c2ccccc2CO[C@H]1CN(C)C(=O)Nc1ccccc1	-6.2	-0.9	·	·	·	·
COc1ccc(C2=NOC(C(=O)NCc3ccccn3)C2)cc1OC (stereo not given)	94.4*	-1.8	-1.2	-21.1	·	0.7
CNC[C@H]1Oc2c(NC(=O)Nc3ccccc3)cccc2C(=O)N([C@H](C)CO)C[C@@H]1C	10.3	-1.2	·	·	72.7*	·
C=CCNC(=O)C1CCC(CNc2nc(=S)[nH]c3ccccc23)CC1 (stereo not given)	·	15.3	-3.5	4.5	10.3	0.2
OCc1ccc(O)c2ncccc12	·	-0.6	1.4	·	·	-1.3
C[C@@H]1CN([C@@H](C)CO)C(=O)c2cc(NC(=O)Nc3ccc(F)cc3)ccc2O[C@@H](C)CCCCO[C@@H]1CN(C)C(=O)NC1CCCCC1	5.9	1.5	·	-10.9[16.7 µM]	23.6	·
CCC1=Nc2cc(C(=O)NCc3ccco3)ccc2Sc2ccc(C)cc21	·	-1.4	4.2	-147.2	83.8*	-1.9
CCCN(CC1CC1)C(=O)CSc1ncnc2sc(C)c(C)c12	-28.5	-1.5	-12.9	68.6*	·	-3.8
O=C(CCN1CCCCC1)NCC[C@H]1CC[C@@H](NC(=O)Cc2cccnc2)[C@H](CO)O1	19.6	·	·	1.7[16.7 µM]	1.9	·
C[C@H](CO)N1C[C@H](C)[C@H](CN(C)Cc2ccc(Cl)c(Cl)c2)Oc2c(NC(=O)c3ccncc3)cccc2C1=O	3.2	1.7	·	-8.4[16.7 µM]	3.9	·
O=C(Nc1cccnc1Cl)C1=NN(c2ccccc2)C(=O)CC1	47.7*	-1.2	-2.3	-0.1	11.7	-0.2
COc1ccc(OCc2nnc3n2N=C(c2ccc(OC)cc2)CS3)cc1	44.7*	-0.9	-19.4	11.1	12.9	1.4
CCc1nnc(NC(=O)CSc2nnc3nc(C)cc(C)n23)s1	43.3*	1.2	-4.1	-7.4	-3.4	-1.4
O=C(CCl)N=c1sccn1Cc1ccc(Cl)cc1Cl	31.0	·	1.3	83.8*	111.0*	1.2
Cc1ccc(C(c2nc3ccccc3[nH]2)n2c(-c3ccccc3)nc3ccccc32)cc1 (stereo not given)	4.4	-7.9	·	58.1*	-132.5	·
COC(=O)c1ccc(/C=N/Nc2nc3ccccc3[nH]2)cc1	-12.4	·	-4.5	-22.9	37.6	-0.7
O=C1C(=O)N(CCN2CCOCC2)C(c2ccc(Cl)c(Cl)c2)/C1=C(/O)c1ccc2c(c1)OCO2 (stereo not given)	-8.2	2.2	-5.3	63.3*	20.1	-4.4
SMILES	GSIS activator	Cneo AK release	dFosB activator	HIV Env fusion	PAX8 inh HTS	CDK5 inh
CCOCCn1c(=NC(=O)/C=C/c2ccccc2Cl)sc2cc(NC(C)=O)ccc21	1.0	·	-6.9	13.6	-13.7	0.4
COc1ccccc1Cn1c(=O)oc2ccccc21	43.1*	-1.3	·	-43.1	-8.5	·
Cc1sc(NC(=O)c2ccco2)c(CN2CCCCC2)c1C	·	4.0	-8.1	-11.9	·	0.9
Cc1cc(C)c(NC(=O)CSc2nc3ncc(Br)cc3[nH]2)c(Cl)c1	-2.9	0.2	69.1*	0.0	-6.7	0.2
CC(C)c1cn(CC[C@H]2CC[C@@H](NC(=O)C3CCOCC3)[C@H](CO)O2)nn1	-14.5	·	·	·	·	·
O=C1C(=C(c2ccccc2)N2CCOCC2)Cc2ccccc21	·	·	·	-464.8	113.0*	·
COc1ccc(S(=O)(=O)NNC(=O)C23CC4CC(CC(C4)C2)C3)cc1[N+](=O)[O-]	-4.4	·	-6.4	76.3*	1.9	1.0
COc1ccc(OCC(O)CNC(C)c2ccccc2)cc1 (stereo not given)	-1.6	2.4	-2.8	3.1	-23.9	1.2
COc1cccc(C(=O)N2C[C@H]3[C@@H](c4ccccc42)[C@H](CO)N3Cc2ccccc2F)c1	3.5	-5.6	·	·	18.8	·
CCC(=O)N1C[C@@H](O)COC[C@H]2O[C@@H](CC(=O)NCc3ccccc3Cl)CC[C@@H]21	3.2	44.5	·	·	·	·
CCCCNC(=O)O[C@@H]1C[C@H]2CCCC(=O)N3CC[C@@H](C1)[C@@H]23	2.4	1.3	4.1	-3.3	-3.0	1.8
C[C@@H]1CN([C@H](C)CO)C(=O)c2cc(NS(=O)(=O)c3ccc(F)cc3)ccc2O[C@@H]1CN(C)S(=O)(=O)c1ccc(Cl)cc1	-9.4	0.0	·	-32.8[16.7 µM]	·	·
C[C@H](CO)N1C[C@H](C)[C@H](CN(C)Cc2ccc3c(c2)OCO3)OCCCC[C@H](C)Oc2ccc(NS(=O)(=O)c3ccc(Cl)cc3)cc2C1=O	-20.9	-5.2	·	-43.3[16.7 µM]	76.1*	·
C[C@H]1CN([C@@H](C)CO)C(=O)c2cc(NS(=O)(=O)c3cccs3)ccc2O[C@H]1CN(C)S(C)(=O)=O	1.1	0.8	·	·	·	·
COc1ccc(NC(=O)N2CC[C@@H]3[C@H]2c2cc(-c4ccc(F)cc4)ccc2N(C)[C@H]3CO)cc1	-9.3	-3.3	·	·	71.0*	·
CCOC(=O)/C=C(\C)Sc1cc(=O)oc2ccccc12	·	0.4	-4.0	23.2	64.0*	3.0
C/C=C/c1ccc2c(c1)O[C@H](CN(C)C(=O)NC1CCCCC1)[C@@H](C)CN([C@H](C)CO)S2(=O)=O	-11.8	7.0	·	-27.9[16.7 µM]	-31.6	·
COc1ccc(N2C(=O)CN=C2Nc2nc(C)cc(C)n2)cc1	·	-1.7	3.4	-9.8	76.3*	1.2
